Source: ChEMBL document CHEMBL4732051, “The discovery of potent small molecule activators of human STING” (Eur J Med Chem, 2021)

Assays:
Cytochrome P450 1A2 = biological target: T1, Cytochrome P450 1A2 (Homo sapiens, UniProt P05177); test: Inhibition of CYP1A2 (unknown origin); type: ADME
T1 sequence (P05177 whole entry): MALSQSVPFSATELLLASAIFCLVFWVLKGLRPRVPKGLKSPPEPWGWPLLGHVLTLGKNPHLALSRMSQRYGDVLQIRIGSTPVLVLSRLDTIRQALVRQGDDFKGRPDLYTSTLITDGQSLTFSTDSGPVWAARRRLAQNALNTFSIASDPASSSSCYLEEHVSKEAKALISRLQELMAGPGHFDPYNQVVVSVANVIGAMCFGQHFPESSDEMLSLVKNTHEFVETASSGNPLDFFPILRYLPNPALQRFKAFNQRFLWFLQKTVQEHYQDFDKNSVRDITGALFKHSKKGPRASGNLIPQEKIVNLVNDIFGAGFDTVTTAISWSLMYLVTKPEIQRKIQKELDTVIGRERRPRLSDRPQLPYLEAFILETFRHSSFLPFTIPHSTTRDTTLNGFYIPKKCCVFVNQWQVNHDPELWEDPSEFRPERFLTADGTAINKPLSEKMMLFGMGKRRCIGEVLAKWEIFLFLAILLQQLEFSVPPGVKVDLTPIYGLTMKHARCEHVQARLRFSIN

[1] = Stability in human plasma at 37 degC by LC-MS/MS analysis; type: ADME, cell-free
How it was run: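 Compound at 10 μM was incubated in mouse or human plasma at 37°C and its stability assessed.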

inhibition (INH) (Cytochrome P450 1A2): Not Active
Stabilty [1]: Stable
SMILES: CC1(C)C(=O)N(Cc2c(F)cccc2Cl)c2cc(C(=O)NCc3c(F)cc(F)cc3F)ccc21
